The source made the active and inactive calls. Bounds are passed on as bounds.

Data on one compound can be found in ChEMBL document CHEMBL5335784, “Discovery of a novel 1,3,4-oxadiazol-2-one-based NLRP3 inhibitor as a pharmacological agent to mitigate cardiac and metabolic complications in an experimental model of diet-induced metaflammation” (Eur J Med Chem, 2023).

Series [1] concerns Rattus norvegicus. Nature of the series: Cardioprotective activity against ischemia/reperfusion-induced myocardial injury and high diet fed obese Wistar rat model assessed as decrease in LDH activity in coronary effluents at 20 mg/kg/day, ip administered for 4 weeks followed by excised heart exposed to global ischemia for 30 mins and reperfusion for 120 mins and measured during first 20 mins of reperfusion by spectrophotometric analysis. It counts as functional, organism-based. In outline:
(§1)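 HFD or SD rats, dosed 20 mg/kg/day i.p. for the final 28 days, anaesthetised with ethyl carbamate (2 g/kg i.p.). Hearts Langendorff-perfused with Krebs–Henseleit buffer (pH 7.4, 37 °C, 12 ml/min); 40 min stabilization, 30 min global no-flow ischemia, 120 min reperfusion. Coronary effluent collected on ice before ischemia and at 10, 20, 30 min reperfusion; LDH activity by McQueen method. n=6–7.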

Series [2] concerns Rattus norvegicus. Description: Inhibition of ischemia/reperfusion-induced inflammation in ischemia/reperfusion-induced myocardial injury and high fat diet fed obese Wistar rat model assessed as decrease in cardiac IL-1 beta level at 20 mg/kg/day, ip administered for 4 weeks followed by excised heart exposed to global ischemia for 30 mins and reperfusion for 120 mins by ELISA. It counts as functional, organism-based. An outline of the steps:
(§2)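 Male Wistar rats on standard or 60% kcal fat diet for 12 weeks; last 28 days i.p. 20 mg/kg/day in saline with 2% DMSO and 5% Cremophor-EL, or vehicle. Hearts perfused by Langendorff with KH buffer at 12 ml/min, 37°C, then 40 min stabilization, 30 min global no-flow ischemia and 120 min reperfusion. Cytokines measured in LV tissue; n=6–7 per group.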
A general note: In an ELISA, binding on a coated surface is turned into a signal by an enzyme label.

Series [3] relates to Rattus norvegicus. Nature of the series: Inhibition of ischemia/reperfusion-induced inflammation in ischemia/reperfusion-induced myocardial injury and standard diet fed Wistar rat model assessed as decrease in cardiac TNF-alpha level at 20 mg/kg/day, ip administered for 4 weeks followed by excised heart exposed to global ischemia for 30 mins and reperfusion for 120 mins by ELISA. In kind it is functional, organism-based. An outline of the steps: as §2

Series [4] relates to Rattus norvegicus. Nature of the series: Inhibition of ischemia/reperfusion-induced oxidative stress in ischemia/reperfusion-induced myocardial injury and standard diet fed Wistar rat model assessed as increase in cardiac SOD activity at 20 mg/kg/day, ip administered for 4 weeks followed by excised heart exposed to global ischemia for 30 mins and reperfusion for 120 mins. It counts as functional, organism-based. An outline of the steps: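 Same rat diet, dosing and ischemia/reperfusion protocol. LV homogenized in 50 mM Tris-HCl pH 8.2 with 1 mM DTPA and centrifuged at 20,000 x g for 20 min. Supernatant mixed with 0.2 mM pyrogallol, autoxidation followed at 420 nm for 3 min. Activity given as % pyrogallol autoxidation relative to sham; 1 U inhibits the rate by 50%.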

The nature of series [5]: Drug metabolism in human serum assessed as half time for compound hydrolysis to 2-(5-(2-Chlorobenzyl)-2-oxo-1,3,4-oxadiazol-3(2H)-yl)acetic acid at 100 uM by RP-HPLC analysis. In kind it is ADME, cell-free. In outline: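 Compound at 100 μM final (from 10 mM DMSO stock) in human male AB serum held at 37 °C. Aliquots at intervals deproteinized with CH3CN/0.1% TFA, centrifuged, filtered and analysed by RP-HPLC against calibration standards. Pseudo-first-order t1/2 from exponential decay fit; three experiments.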

Series [6] can be described thus: Stability of the compound in saline solution containing 2% DMSO and 5% Cremophor-EL measured at 4 degC for more than 7 days by RP-HPLC analysis. It counts as physicochemical. The following applies: buffer, 168 h; time 7 day. In outline:
(§3)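 A 2 mg/mL solution in saline with 2% DMSO and 5% Cremophor-EL was kept at 4 °C or 25 °C for 7 days and analysed daily by RP-HPLC at 226/254 nm.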

The nature of series [7]: n-Octanol/water distribution coefficient, log D of the compound at pH 7.4 measured after 4 hrs by shake flask method. It counts as physicochemical. An outline of the steps:
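Shake-flask at room temperature between n-octanol and 50 mM phosphate buffer pH 7.4, ionic strength 0.15 M KCl. Phases were pre-saturated by 4 h shaking. Compound at about 0.1 mg/ml in buffer, shaken about 20 min with n-octanol, then centrifuged at 10000 rpm for 10 min.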

The nature of series [8]: Stability of the compound in saline solution containing 2% DMSO and 5% Cremophor-EL measured at 25 degC for more than 7 days by RP-HPLC analysis. It counts as physicochemical. The following applies: buffer, 168 h; time 7 day. In outline: as §3
Series [9] can be described thus: Effect on left ventricular end diastolic pressure in standard diet fed Wistar rat model at 20 mg/kg/day, ip administered for 4 weeks (reference value: 3+/-1 mm Hg). The conditions noted are these: in vivo, 672 h. It counts as toxicity, organism-based.
Series [10] deals with Rattus norvegicus. Nature of the series: Antiinflammatory activity against high fat diet fed-induced metaflammation Wistar rat model assessed as reduction in HFD-induced metabolic alterations by measuring reduction in plasma glucose level at 20 mg/kg/day, ip administered for 4 weeks by glucometer analysis. In kind it is functional, organism-based. An outline of the steps: (§4)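 Rats fed HFD or SD for 12 weeks, dosed 20 mg/kg/day i.p. in saline/2% DMSO/5% Cremophor-EL during the final 28 days. Serum obtained after sacrifice by centrifuging blood at 2000 x g, 10 min, 4 °C. Glucose read by glucometer; total, HDL and LDL cholesterol and triglycerides measured with commercial kits. n=6–7 per group.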

Series [11] deals with Rattus norvegicus. Description: Cardioprotective activity against ischemia/reperfusion-induced myocardial injury and standard diet fed Wistar rat model assessed as decrease in LDH activity in coronary effluents at 20 mg/kg/day, ip administered for 4 weeks followed by excised heart exposed to global ischemia for 30 mins and reperfusion for 120 mins and measured during first 20 mins of reperfusion by spectrophotometric analysis. It counts as functional, organism-based. In outline:
as §1

Series [12] relates to Rattus norvegicus. Description: Cardioprotective activity against ischemia/reperfusion-induced myocardial injury and high diet fed obese Wistar rat model assessed as decrease in LDH activity in coronary effluents at 20 mg/kg/day, ip administered for 4 weeks followed by excised heart exposed to global ischemia for 30 mins and reperfusion for 120 mins and measured during first 10 mins of reperfusion by spectrophotometric analysis. In kind it is functional, organism-based. An outline of the steps: as §1

Series [13] is described as follows: Drug metabolism in PBS assessed as half time for compound hydrolysis to 2-(5-(2-Chlorobenzyl)-2-oxo-1,3,4-oxadiazol-3(2H)-yl)acetic acid at 100 uM at pH 7.4 by RP-HPLC analysis. In kind it is ADME. In outline:
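Compound added from 10 mM DMSO stock to 50 mM PBS, pH 7.4, 37 °C. Sampled over 48 h and quantified by RP-HPLC (phenyl column, 226/254 nm) against external standards of ester and acid.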

The test system of series [14] is Rattus norvegicus. Description: Antiinflammatory activity against high fat diet fed-induced metaflammation Wistar rat model assessed as reduction in HFD-induced metabolic alterations by measuring increase in HDL cholesterol level in plasma at 20 mg/kg/day, ip administered for 4 weeks. In kind it is functional, organism-based. An outline of the steps:
as §4

Series [15] deals with Rattus norvegicus. Description: Inhibition of ischemia/reperfusion-induced oxidative stress in ischemia/reperfusion-induced myocardial injury and high fat diet fed obese Wistar rat model assessed as decrease in cardiac MDA level at 20 mg/kg/day, ip administered for 4 weeks followed by excised heart exposed to global ischemia for 30 mins and reperfusion for 120 mins by TBARS assay. It counts as functional, organism-based. An outline of the steps: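 Same rat diet, dosing and Langendorff ischemia/reperfusion protocol. LV homogenized 10% w/v in 0.9% KCl pH 7.4. Homogenate heated at 100 °C for 15 min with TCA and TBA plus butylated hydroxytoluene, centrifuged, and read at […]. MDA expressed as nmol/g heart tissue, compared with sham hearts perfused for 190 min.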

For series [16], the system named is Rattus norvegicus. Description: Antiinflammatory activity against high fat diet fed-induced metaflammation Wistar rat model assessed as reduction in HFD-induced metabolic alterations by measuring reduction in LDL cholesterol level in plasma at 20 mg/kg/day, ip administered for 4 weeks. In kind it is functional, organism-based. An outline of the steps:
as §4

Series [17] is described as follows: Effect on glyco-metabolic profile in standard diet fed Wistar rat assessed as effect on triglyceride level in plasma at 20 mg/kg/day, ip administered for 4 weeks. In kind it is toxicity, organism-based. The following applies: in vivo, 672 h. In outline: as §4

As usually defined, the half-life is the time needed for the level to fall by half in the phase considered. What is called logD is lipophilicity at a set pH, counting ionised and neutral species. Read a high logD as a more lipophilic compound. As to `CCOC(=O)Cn1nc(Cc2ccccc2Cl)oc1=O`, the result with Rattus norvegicus [1], in the series with Rattus norvegicus [10], with Rattus norvegicus [11], with Rattus norvegicus [12], in the series on Rattus norvegicus [14] and with Rattus norvegicus [16] was Active. Moreover, the inhibition result in the series with Rattus norvegicus [2], in the series on Rattus norvegicus [3], in the series with Rattus norvegicus [4] and in the series with Rattus norvegicus [15] was “Active” each time. The half-life at 100 µM in series [5] is 4 h; in [13], > 48 h. For the same compound, the Stability entry in [6] and in [8] was “Stable” in each case. In series [7], the logD at 4 h was 2.03. The Activity in series [9] is on record as 3 mmHg; in series [17] it was “Non-Toxic”.
